The source made the active and inactive calls. The rule behind the calls is not given here.
Experiments:
[1] = test system: Lung; assay: Drug level in ICR mouse lung treated intratracheally with 20 mg/kg (R)-Mepenzolate after 5 to 30 mins; format: ADME, organism-based; set-up: dose 20 mg/kg, route endotracheal; conditions: in vivo, inhaled_or_intranasal
Procedure, shortened: (§1)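 Male ICR mice (4-6 weeks) under isoflurane given the enantiomer in sterile saline (1 ml/kg) intratracheally by micropipette. Whole lungs taken at indicated times, homogenised in sterile PBS with 50 U/ml heparin, centrifuged; 300 µl aliquot ultrafiltered and filtrate analysed by chiral HPLC (Chiralpak IA; water with 0.1 M KPF6/acetonitrile 30:70, 1.0 mL/min). Level expressed as µg/lung; mean ± SEM, n = 3.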

[2] = test system: Mus musculus; assay: Antiinflammatory activity against ICR mouse assessed as inhibition of porcine pancreatic elastase-induced increase in TNF-alpha level at 7.5 to 38 ug/kg administered intratracheally 1 hr prior to porcine pancreatic elastase challenge measured after 6 hrs by ELISA; format: functional, organism-based
Procedure, shortened: (§2)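 Male ICR mice, 4-6 weeks old, under isoflurane anaesthesia, given each enantiomer or racemate intratracheally in sterile saline (1 ml/kg) by micropipette; 1 h later PPE (20 U/kg) or saline vehicle given the same way. BALF collected 6 h after PPE; TNF-α, MIP-2, MCP-1 and KC measured by ELISA. Mean ± SEM; Tukey's test.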

[3] = Drug level in ICR mouse lung at 20 mg/kg administered intratracheally after 5 mins; format: ADME, organism-based; set-up: dose 20 mg/kg, route endotracheal; conditions: inhaled or intranasal, read-out: Drug uptake; procedure, shortened: as §1
[4] = Drug level in ICR mouse lung at 20 mg/kg administered intratracheally after 30 mins; format: ADME, organism-based; set-up: dose 20 mg/kg, route endotracheal; conditions: inhaled or intranasal, read-out: Drug uptake; procedure, shortened: as §1
[5] = test system: Mus musculus; assay: Antiinflammatory activity against ICR mouse assessed as inhibition of porcine pancreatic elastase-induced increase in neutrophil count in BALF at 7.5 to 38 ug/kg administered intratracheally 1 hr prior to porcine pancreatic elastase challenge measured after 6 hrs; format: functional, organism-based
Procedure, shortened: (§3)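 Male ICR mice (4-6 weeks), isoflurane-anaesthetised, dosed intratracheally in sterile saline (1 ml/kg) 1 h before intratracheal PPE (20 U/kg) or vehicle. BALF taken 6 h after PPE; total cells counted by hemocytometer, cytospin slides stained with Diff-Quik to get neutrophil fraction of total cells. Mean ± SEM; Tukey's test.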

[6] = test system: Mus musculus; assay: Antiinflammatory activity against ICR mouse assessed as inhibition of porcine pancreatic elastase-induced increase in KC level at 7.5 to 38 ug/kg administered intratracheally 1 hr prior to porcine pancreatic elastase challenge measured after 6 hrs by ELISA; format: functional, organism-based; procedure, shortened: as §2
[7] = Drug level in ICR mouse lung at 20 mg/kg administered intratracheally after 15 mins; format: ADME, organism-based; set-up: dose 20 mg/kg, route endotracheal; conditions: inhaled or intranasal, read-out: Drug uptake; procedure, shortened: as §1
[8] = test system: Mus musculus; assay: Bronchodilatory activity in ICR mouse assessed as supression of methacholine-induced increase in airway resistance at 3.8 ug/kg administered intratracheally 1 hr prior to methacholine challenge; format: functional, organism-based
Procedure, shortened: (§4)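 Male ICR mice (4-6 weeks) given compound intratracheally in saline (1 ml/kg). 1 h later, anaesthetised with chloral hydrate (500 mg/kg), tracheotomised, and ventilated at 150 breaths/min, tidal volume 8.7 ml/kg, PEEP 2-3 cmH₂O. Challenged with nebulised methacholine (5 mg/ml), five 20 s exposures 40 s apart. Airway resistance measured after each challenge by snapshot technique. Mean ± SEM.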

[9] = test system: Mus musculus; assay: Antiinflammatory activity against ICR mouse assessed as inhibition of porcine pancreatic elastase-induced increase in leucocyte count in BALF at 7.5 to 38 ug/kg administered intratracheally 1 hr prior to porcine pancreatic elastase challenge measured after 6 hrs; format: functional, organism-based; procedure, shortened: as §3
[10] = test system: Mus musculus; assay: Suppression of fecal pellet output in ICR mouse at 4.7 mg/kg administered intratracheally 1 hr prior to restraint stress measured for 1 hr relative to control; format: organism-based, Feces; set-up: dose 4.7 mg/kg, route endotracheal; conditions: in vivo, inhaled_or_intranasal
Procedure, shortened: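 Male ICR mice (4-6 weeks) dosed intratracheally in sterile saline (1 ml/kg) under isoflurane; vehicle controls received saline alone. One hour later each mouse was restrained individually in a 50 ml tube for 1 h, and fecal pellets excreted during restraint were counted. Mean ± SEM; Tukey's test.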

[11] = test system: Mus musculus; assay: Increase in heart rate in ICR mouse at 940 to 4700 ug/kg administered intratracheally measure immediately post dosing relative to control; format: ADME, organism-based; conditions: in vivo, inhaled_or_intranasal
Procedure, shortened: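 Male ICR mice (4-6 weeks) given compound intratracheally in sterile saline (1 ml/kg) under isoflurane; anaesthetised with chloral hydrate (500 mg/kg), pulse-oximeter sensor attached to thigh after 20 min. Heart rate (beats per minute) recorded immediately after dosing; percentage change from baseline to peak calculated. Mean ± SEM; Tukey's test.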

[12] = test system: Mus musculus; assay: Antiinflammatory activity against ICR mouse assessed as inhibition of porcine pancreatic elastase-induced increase in MCP-1 level at 7.5 to 38 ug/kg administered intratracheally 1 hr prior to porcine pancreatic elastase challenge measured after 6 hrs by ELISA; format: functional, organism-based; procedure, shortened: as §2
[13] = test system: Mus musculus; assay: Bronchodilatory activity in ICR mouse assessed as supression of methacholine-induced increase in airway resistance at 38 ug/kg administered intratracheally 1 hr prior to methacholine challenge; format: functional, organism-based; procedure, shortened: as §4
[14] = test system: Mus musculus; assay: Antiinflammatory activity against ICR mouse assessed as inhibition of porcine pancreatic elastase-induced increase in MIP-2 level at 7.5 to 38 ug/kg administered intratracheally 1 hr prior to porcine pancreatic elastase challenge measured after 6 hrs by ELISA; format: functional, organism-based; procedure, shortened: as §2
[15] = test system: Lung; assay: Drug level in ICR mouse lung treated intratracheally with 20 mg/kg (S)-Mepenzolate after 5 to 30 mins; format: ADME, organism-based; set-up: dose 20 mg/kg, route endotracheal; conditions: in vivo, inhaled_or_intranasal; procedure, shortened: as §1

Q: With `C[N+]1(C)CCC[C@H](OC(=O)C(O)(c2ccccc2)c2ccccc2)C1.[Br-]` as the compound, how does the Drug metabolism [1] read?
A: metabolite_notdetected

Q: What about the Activity [2] of the same compound?
A: Active

Q: And the concentration at 5 min [3]?
A: 36400 ng/mL

Q: And the concentration at 0.5 h [4]?
A: 6200 ng/mL

Q: And the Activity [5]?
A: Active

Q: What about the Activity [6] of the same compound?
A: Active

Q: What about the concentration at 0.25 h [7] of the same compound?
A: 7600 ng/mL

Q: And the Activity [8]?
A: inactive

Q: What about the Activity [9] of the same compound?
A: Active

Q: What about the Activity [10] of the same compound?
A: Non-toxic

Q: And the Activity [11]?
A: Toxic

Q: And the Activity [12]?
A: Active

Q: And the Activity [13]?
A: Active

Q: What about the Activity [14] of the same compound?
A: Active

Q: What does the source list for `C[N+]1(C)CCC[C@@H](OC(=O)C(O)(c2ccccc2)c2ccccc2)C1.[Br-]`?
A: Activity [2]: Active; concentration at 5 min [3]: 44500 ng/mL; concentration at 0.5 h [4]: 5100 ng/mL; Activity [5]: Active; Activity [6]: Active; concentration at 0.25 h [7]: 6300 ng/mL; Activity [8]: Active; Activity [9]: Active; Activity [10]: Toxic; Activity [11]: Toxic; Activity [12]: Active; Drug metabolism [15]: metabolite_notdetected; Activity [13]: Active; Activity [14]: Active

Q: What does the source list for `C[N+]1(C)CCCC(OC(=O)C(O)(c2ccccc2)c2ccccc2)C1.[Br-]` (racemic) [MEPENZOLATE BROMIDE]?
A: Activity [2]: Active; Activity [5]: Active; Activity [6]: Active; Activity [8]: Active; Activity [9]: Active; Activity [10]: Toxic; Activity [11]: Toxic; Activity [12]: Active; Activity [13]: Active; Activity [14]: Active
